Data taken from PMC11462461 (Heliyon, 2024).

Columns and labels:
HEK cells = experiment: MTT assay, normal kidney cells HEK; type: cell-based, Human; details: for IC50: Homo sapiens, HEK293, 48 h
Method in brief: (§1)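 Cells were STR-authenticated and mycoplasma-tested (HEK was a gift; the others were from a national cell repository). They were cultured with 10 % FBS at 37 °C, with or without 5 % CO2, then plated in 96-well plates and allowed to attach overnight. Test compound was added at increasing concentrations for 48 h. Solubilized MTT formazan absorbance was read at 570 nm. At least three independent experiments were run.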

HeLa cells = experiment: MTT assay, HeLa; type: cell-based; details: Homo sapiens, 48 h
Method in brief: as §1

HCT116 cells [1] = experiment: MTT assay, HCT116; type: cell-based; details: Homo sapiens, HCT-116, 48 h
Method in brief: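 STR-authenticated, mycoplasma-tested HCT116 cells were grown in 10 % FBS medium at 37 °C. They were seeded in 96-well plates, left to attach overnight, and exposed to increasing concentrations of test compound for 48 h. DMSO-treated cells were the control. MTT formazan was solubilized and read at 570 nm. Experiments were repeated thrice, with SEM error bars.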

MDA-MB-231 cells = experiment: MTT assay, MDA-MB-231; type: cell-based; details: Homo sapiens, MDA-MB-231, 48 h
Method in brief: as §1

HCT116 cells [2] = experiment: Foci formation assay; type: cell-based, Human; details: HCT116, 12 days, crystal violet
HCT116 cells [3] = experiment: Hoechst/PI double staining; type: cell-based, Human; details: HCT116, 48 h
HCT116 cells [4] = experiment: Acridine orange/PI dual staining; type: cell-based, Human; details: HCT116, 48 h

For `COc1ccc(-c2cc(C(=O)Nc3ccccc3)c3cc(-c4cc(F)ccc4OC)ccc3n2)cc1` [Compound 7b, 6-(5-Fluoro-2-methoxyphenyl)-2-(4-methoxyphenyl)-N-phenylquinoline-4-carboxamide], the IC50 (HEK cells) was over 50 µM, the IC50 (HeLa cells) was 41.6 ± 0.58 µM and the IC50 (HCT116 cells [1]) was 43.3 ± 0.53 µM. The IC50 (MDA-MB-231 cells) was over 50 µM.
`COc1ccc(-c2cc(C(=O)Nc3ccccc3)c3cc(-c4cnc(Cl)c(C)c4)ccc3n2)cc1` [Compound 7g, 6-(6-Chloro-5-methylpyridin-3-yl)-2-(4-methoxyphenyl)-N-phenylquinoline-4-carboxamide] gave an IC50 (HEK cells) of over 50 µM, an IC50 (HeLa cells) of over 50 µM and an IC50 (HCT116 cells [1]) of over 50 µM. The IC50 (MDA-MB-231 cells) was over 50 µM.
`COc1ccc(-c2cc(C(=O)Nc3ccccc3)c3cc(-c4cc(C)ccc4F)ccc3n2)cc1` [Compound 7f, 6-(2-Fluoro-5-methylphenyl)-2-(4-methoxyphenyl)-N-phenylquinoline-4-carboxamide] showed an IC50 (HEK cells) of over 50 µM, an IC50 (HeLa cells) of over 50 µM and an IC50 (HCT116 cells [1]) of over 50 µM. The IC50 (MDA-MB-231 cells) was over 50 µM.
Work on `COc1ccc(-c2cc(C(=O)Nc3ccccc3)c3cc(-c4cc(Cl)ccc4F)ccc3n2)cc1` [Compound 7c, 6-(5-Chloro-2-fluorophenyl)-2-(4-methoxyphenyl)-N-phenylquinoline-4-carboxamide] yielded an IC50 (HEK cells) of over 50 µM, an IC50 (HeLa cells) of 42.4 ± 0.37 µM and an IC50 (HCT116 cells [1]) of 41.8 ± 0.16 µM. For the same compound, the IC50 (MDA-MB-231 cells) was over 50 µM.
In the case of `COc1ccc(F)cc1-c1ccc2nc(-c3ccccc3)cc(C(=O)Nc3ccccc3)c2c1` [Compound 7i, 6-(5-Fluoro-2-methoxyphenyl)-N,2-diphenylquinoline-4-carboxamide], the IC50 (HEK cells) is reported as over 50 µM, the IC50 (HeLa cells) is reported as over 50 µM and the IC50 (HCT116 cells [1]) is reported as 44.2 ± 0.08 µM. It also gave an IC50 (MDA-MB-231 cells) of over 50 µM.
In the case of `COc1ccc(F)cc1-c1ccc2nc(-c3ccc(F)cc3)cc(C(=O)Nc3ccccc3)c2c1` [Compound 7j, 6-(5-Fluoro-2-methoxyphenyl)-2-(4-fluorophenyl)-N-phenylquinoline-4-carboxamide], the IC50 (HEK cells) is reported as over 50 µM, the IC50 (HeLa cells) is reported as over 50 µM and the IC50 (HCT116 cells [1]) is reported as 42.5 ± 0.23 µM. It also gave an IC50 (MDA-MB-231 cells) of over 50 µM.
With `O=C(Nc1ccccc1)c1cc(-c2ccccc2)nc2ccc(-c3ccccc3)cc12` [Compound 7h, N,2,6-triphenylquinoline-4-carboxamide] the IC50 (HEK cells) was over 50 µM, the IC50 (HeLa cells) was 43.3 ± 0.31 µM and the IC50 (HCT116 cells [1]) was 41.6 ± 0.11 µM. For the same compound, the IC50 (MDA-MB-231 cells) was 46.3 ± 0.18 µM.
Compound `COc1ccc(-c2cc(C(=O)Nc3ccccc3)c3cc(-c4cccs4)ccc3n2)cc1` [Compound 7e, 2-(4-methoxyphenyl)-N-phenyl-6-(thiophen-2-yl)quinoline-4-carboxamide] has an IC50 (HEK cells) of over 50 µM, an IC50 (HeLa cells) of over 50 µM and an IC50 (HCT116 cells [1]) of over 50 µM. For the same compound, the IC50 (MDA-MB-231 cells) was over 50 µM.
`COc1ccc(-c2cc(C(=O)Nc3ccccc3)c3cc(-c4ccc(Cl)cc4)ccc3n2)cc1` [Compound 7d, 6-(4-chlorophenyl)-2-(4-methoxyphenyl)-N-phenylquinoline-4-carboxamide] was tested, and the IC50 (HEK cells) was over 50 µM, the IC50 (HeLa cells) was 38.3 ± 0.25 µM and the IC50 (HCT116 cells [1]) was 39.8 ± 0.11 µM. For the same compound, the IC50 (MDA-MB-231 cells) was over 50 µM.
`COc1ccc(-c2cc(C(=O)Nc3ccccc3)c3cc(-c4ccccc4)ccc3n2)cc1` [Compound 7a, 2-(4-methoxyphenyl)-N,6-diphenylquinoline-4-carboxamide] was tested, and the “toxicity towards normal cell lines” value (HEK cells; HeK) was “less toxicity towards normal cell lines”, the IC50 (HEK cells) was over 50 µM and the colony formation (HCT116 cells [2]) was “inhibit colony formation of colon cancer cells in a concentration dependent manner”. For the same compound, the IC50 (HeLa cells) was 41.3 ± 0.06 µM, the “propidium iodide uptake and nuclear membrane deformation” value (HCT116 cells [3]) was “uptake of propidium iodide in concentration dependent manner with nuclear membrane deformation in dead cells” and the “propidium iodide uptake (live/dead cells)” value (HCT116 cells [4]) was “propidium iodide uptake in concentration dependent manner”. It also gave an IC50 (HCT116 cells [1]) of 35.6 ± 0.06 µM and an IC50 (MDA-MB-231 cells) of 39.2 ± 0.13 µM.
`COc1cccc2c1C(=O)c1c(O)c3c(c(O)c1C2=O)C[C@@](O)(C(=O)CO)C[C@@H]3O[C@H]1C[C@H](N)[C@H](O)[C@H](C)O1` [Doxorubicin, reference compound] was tested, and the IC50 (HEK cells) was 8.23 ± 0.73 µM, the IC50 (HeLa cells) was 5.04 ± 0.41 µM and the IC50 (HCT116 cells [1]) was 1.26 ± 0.09 µM. The IC50 (MDA-MB-231 cells) was 5.32 ± 0.11 µM.
